Reference: ChEMBL document CHEMBL6078676, “In Vitro and In Vivo Leishmanicidal Activity of Beauvericin” (J Nat Prod, 2024)
Values after ≈ are worked out from the molar mass of the structure shown. Active and inactive are the calls of the source. The rule behind the calls is not given here.

Experiments:
[1] = system: Leishmania amazonensis; test: Antileishmanial activity against Leishmania amazonensis IFLA/BR/67/PH8 promastigote assessed as parasite killing incubated for 24 hrs; assay type: functional, organism-based; conditions: IFLA/BR/67/PH8, 24 h
How it was run: (§1)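 Axenic parasites (5 × 10^6/well) were exposed for 24 h to increasing concentrations of compound dissolved in DMSO. MTT (5 mg/mL) was added for 3 h and the reaction stopped with 20% SDS. Formazan was read at 600 nm against a 650 nm reference to give EC50. Leishmania grew in supplemented M199 pH 7.4 at 25 °C; T. cruzi Y epimastigotes grew in LIT with 10% FBS at 28 °C.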

[2] = system: Trypanosoma cruzi; test: Antitrypanosomal activity against Trypanosoma cruzi Y epimastigote assessed as parasite killing incubated for 24 hrs; assay type: functional, organism-based; how it was run: as §1
[3] = system: Leishmania amazonensis; test: Antileishmanial activity against Leishmania amazonensis IFLA/BR/67/PH8 intracellular amastigote assessed as parasite killing incubated for 24 hrs; assay type: functional, organism-based; conditions: IFLA/BR/67/PH8, 24 h
[4] = system: Leishmania braziliensis; test: Antileishmanial activity against Leishmania braziliensis MHOM/BR/91/H3227 intracellular amastigote assessed as parasite killing incubated for 24 hrs; assay type: functional, organism-based; conditions: MHOM/BR/91/H3227, 24 h
[5] = system: Leishmania braziliensis; test: Antileishmanial activity against Leishmania braziliensis MHOM/BR/91/H3227 promastigote assessed as parasite killing incubated for 24 hrs; assay type: functional, organism-based; conditions: MHOM/BR/91/H3227, 24 h; how it was run: as §1
[6] = system: Leishmania amazonensis; test: Induction of membrane morphological changes in Leishmania amazonensis IFLA/BR/1967/PH8 promastigote upto 1.2 uM incubated for 24 hrs by optical microscopic analysis; assay type: functional, organism-based
[7] = system: Leishmania amazonensis; test: Induction of membrane morphological changes in Leishmania amazonensis IFLA/BR/67/PH8 promastigote assessed as shortening of cell body at 2.4 to 9.6 uM incubated for 24 hrs by optical microscopic analysis; assay type: functional, organism-based; conditions: dose 2.4-9.6 µM
[8] = system: Leishmania amazonensis; test: Induction of membrane morphological changes in Leishmania amazonensis IFLA/BR/67/PH8 promastigote assessed as rounding of cell body at 2.4 to 9.6 uM incubated for 24 hrs by optical microscopic analysis; assay type: functional, organism-based; conditions: dose 2.4-9.6 µM
[9] = system: PC-3; test: Inhibition of cell migration in human PC-3 cells; assay type: functional, cell-based
[10] = system: Leishmania amazonensis; test: Antileishmanial activity against Leishmania amazonensis IFLA/BR/67/PH8 amastigotes infected in mouse BMDM cells assessed as inhibition of parasite growth upto 1.6 uM pre-infected in cells for 24 hrs followed by compound addition and measured after 48 hrs by cell imaging analysis; assay type: functional, organism-based
How it was run: (§2)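 BALB/c BMDM (4 × 10^5) on coverslips were infected with stationary-phase L. amazonensis promastigotes, MOI 5, for 24 h at 34 °C, 5% CO2. After a PBS wash, cells received fresh RPMI with 0.4–1.6 μM. Incubation ran 24 h, 48 h, or 24 + 24 h with fresh medium. Cells were MeOH-fixed and stained; ≥300 cells were counted for infection rate, amastigotes/100 macrophages, and their product, relative to untreated. Two independent assays in triplicate.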

[11] = Selectivity index, ratio of CC50 for cytotoxicity against mouse L929 cells assessed as cell viability to EC50 for antitrypanosomal activity against Trypanosoma cruzi Y epimastigote assessed as parasite killing; assay type: toxicity, cell-based; conditions: read-out: Ratio CC50/EC50
How it was run: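 Ratio of 24 h MTT CC50 in L929 fibroblasts to T. cruzi Y epimastigote EC50.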

[12] = system: Leishmania amazonensis; test: Antileishmanial activity against Leishmania amazonensis IFLA/BR/67/PH8 amastigotes infected in female BALB/c mouse assessed as reduction in parasite burden at 5 to 10 mg/kg, ip administered for 15 days; assay type: functional, organism-based; conditions: dose 5-10 mg/kg, time 15.0 day
How it was run: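 Female BALB/c mice (35 days old) were infected at the tail base with ~1 × 10^6 stationary-phase L. amazonensis promastigotes. Treatment was 5 or 10 mg/kg/day ip in 150 μL DMSO/0.9% NaCl (1:9), daily for 15 days from week 7 to week 9; vehicle controls, 5 per group. Lesion parasite load was measured by limiting dilution in M199 with wells read after 7 days.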

[13] = system: Leishmania braziliensis; test: Induction of membrane morphological changes in Leishmania braziliensis MHOM/BR/91/H3227 assessed as appearance of sperm-like structure at 1.2 to 9.6 uM incubated for 24 hrs by optical microscopic analysis; assay type: functional, organism-based; conditions: dose 1.2-9.6 µM
[14] = Selectivity index, ratio of CC50 for cytotoxicity against mouse BMDM cells assessed as cell viability to EC50 for antileishmanial activity against Leishmania braziliensis MHOM/BR/91/H3227 intracellular amastigote assessed as parasite killing; assay type: toxicity, cell-based; conditions: read-out: Ratio CC50/EC50
How it was run: (§3)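 Ratio of 24 h MTT CC50 in BALB/c BMDM to Leishmania EC50.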

[15] = system: Leishmania amazonensis; test: Antileishmanial activity against Leishmania amazonensis IFLA/BR/67/PH8 amastigotes infected in female BALB/c mouse assessed as total ulcerated area by measuring delay in ulcer progression at 5 mg/kg, topically administered for 32 days and measured after 8 to 13 week; conditions: route topical, time 8-13 weeks
[16] = system: Leishmania amazonensis; test: Induction of membrane morphological changes in Leishmania amazonensis IFLA/BR/67/PH8 promastigote assessed as cell debris formation 2.4 to 9.6 uM incubated for 24 hrs by optical microscopic analysis; assay type: functional, organism-based; conditions: dose 2.4-9.6 µM
[17] = Selectivity index, ratio of CC50 for cytotoxicity against mouse BMDM cells assessed as cell viability to EC50 for antileishmanial activity against Leishmania amazonensis IFLA/BR/67/PH8 promastigote assessed as parasite killing; assay type: toxicity, cell-based; conditions: read-out: Ratio CC50/EC50; how it was run: as §3
[18] = system: HaCaT; test: Antiproliferative activity against human HaCaT cells assessed as inhibition of cell proliferation incubated for 72 hrs by MTT assay; assay type: functional, cell-based
[19] = system: Cell membrane; test: Induction of cell membrane permeabilization in Leishmania amazonensis IFLA/BR/67/PH8 promastigotes incubated for 24 hrs; assay type: subcellular
How it was run: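 Promastigotes were incubated 24 h with 1.0 μM. Membrane permeability was measured by ethidium bromide fluorescence against untreated cells.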

[20] = Cytotoxicity against mouse BMDM cells assessed as cell viability at 1.6 uM incubated for 24 hrs by MTT assay; assay type: toxicity, cell-based
[21] = Selectivity index, ratio of CC50 for cytotoxicity against mouse BMDM cells assessed as cell viability to EC50 for antileishmanial activity against Leishmania braziliensis MHOM/BR/91/H3227 promastigote assessed as parasite killing; assay type: toxicity, cell-based; conditions: read-out: Ratio CC50/EC50; how it was run: as §3
[22] = system: MDA-MB-231; test: Inhibition of cell migration in human MDA-MB-231 cells; assay type: functional, cell-based
[23] = system: Leishmania braziliensis; test: Induction of membrane morphological changes in Leishmania braziliensis MHOM/BR/91/H3227 assessed as appearance of slender cell bodies at 1.2 to 9.6 uM incubated for 24 hrs by optical microscopic analysis; assay type: functional, organism-based; conditions: dose 1.2-9.6 µM
[24] = Cytotoxicity against mouse BMDM cells assessed as cell viability incubated for 24 hrs by MTT assay; assay type: toxicity, cell-based
How it was run: (§4)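 MTT viability after 24 h exposure to increasing concentrations (DMSO solution) gave CC50. BMDM (4 × 10^5/well) were differentiated for 7 days from female BALB/c marrow in RPMI with 20% FBS and 30% L929 supernatant. L929 fibroblasts (5 × 10^4/well) were in supplemented RPMI. Both were held at 37 °C, 5% CO2. Read at 600/650 nm after 3 h MTT and SDS stop.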

[25] = system: Leishmania braziliensis; test: Antileishmanial activity against Leishmania braziliensis MHOM/BR/91/H3227 intracellular amastigotes infected in mouse BMDM cells assessed as reduction in infectivity index at 1.6 uM pre-infected in cells for 24 hrs followed by compound addition and measured after 48 hrs by cell imaging analysis; assay type: functional; design: scale not given: the % may be the effect or the level left
How it was run: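 BMDM infected with stationary-phase L. braziliensis promastigotes, MOI 10, for 24 h at 34 °C, 5% CO2. After washing, cells were given 0.4–1.6 μM in fresh RPMI for 48 h. MeOH fixation and staining, then ≥300 host cells counted. Infectivity index (infection rate × amastigotes per 100 macrophages) expressed relative to untreated; two independent assays in triplicate.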

[26] = system: Leishmania amazonensis; test: Induction of membrane morphological changes in Leishmania amazonensis IFLA/BR/67/PH8 promastigote assessed as aberrant nuclei 2.4 to 9.6 uM incubated for 24 hrs by optical microscopic analysis; assay type: functional, organism-based; conditions: dose 2.4-9.6 µM
[27] = system: Leishmania amazonensis; test: Antileishmanial activity against Leishmania amazonensis IFLA/BR/67/PH8 amastigotes infected in mouse BMDM cells assessed as reduction in infectivity index at 1.6 uM pre-infected in cells for 24 hrs followed by compound addition and measured after 48 hrs; assay type: functional; design: scale not given: the % may be the effect or the level left; how it was run: as §2
[28] = system: Leishmania amazonensis; test: Antileishmanial activity against Leishmania amazonensis IFLA/BR/67/PH8 amastigotes infected in female BALB/c mouse assessed as reduction in mean lesion at 5 mg/kg, topically administered for 32 days and measured after 8 to 13 week; conditions: route topical, time 8-13 weeks
[29] = Cytotoxicity against mouse L929 cells assessed as cell viability measured for 24 hrs by MTT assay; assay type: toxicity, cell-based; how it was run: as §4
[30] = Selectivity index, ratio of CC50 for cytotoxicity against mouse BMDM cells assessed as cell viability to EC50 for antileishmanial activity against Leishmania amazonensis IFLA/BR/67/PH8 intracellular amastigote; assay type: toxicity, cell-based; conditions: read-out: Ratio CC50/EC50; how it was run: as §3
[31] = system: Leishmania braziliensis; test: Induction of membrane morphological changes in Leishmania braziliensis MHOM/BR/91/H3227 assessed as appearance of leaf-like promastigotes at 1.2 to 9.6 uM incubated for 24 hrs by optical microscopic analysis; assay type: functional, organism-based; conditions: dose 1.2-9.6 µM
[32] = system: Leishmania amazonensis; test: Antileishmanial activity against Leishmania amazonensis IFLA/BR/67/PH8 amastigotes infected in mouse BMDM cells at 1.6 uM pre-infected in cells for 24 hrs followed by compound addition and measured after 48 hrs; assay type: functional, organism-based; how it was run: as §2
[33] = system: Leishmania amazonensis; test: Antileishmanial activity against Leishmania amazonensis assessed as reduction in parasite proliferation at 50 microg/ml incubated for 72 hrs; assay type: functional; design: scale not given: the % may be the effect or the level left; conditions: dose 50 µg/ml
[34] = system: Leishmania amazonensis; test: Antileishmanial activity against Leishmania amazonensis assessed as reduction in parasite proliferation incubated for 72 hrs; assay type: functional, organism-based

SMILES: C[C@@H]1[C@H](O)[C@@H](C)/C=C/C=C/C=C/C=C/C=C/C=C/C=C/[C@H](O[C@@H]2O[C@H](C)[C@@H](O)[C@H](N)[C@@H]2O)C[C@@H]2O[C@](O)(C[C@@H](O)C[C@@H](O)[C@H](O)CC[C@@H](O)C[C@@H](O)CC(=O)O[C@H]1C)C[C@H](O)[C@H]2C(=O)O [AMPHOTERICIN B]
- EC50 [1]: 200 nM
- EC50 [2]: 2230 nM
- EC50 [3]: 200 nM
- EC50 [4]: 200 nM
- EC50 [5]: 200 nM

SMILES: CC(C)[C@H]1OC(=O)[C@H](Cc2ccccc2)N(C)C(=O)[C@@H](C(C)C)OC(=O)[C@H](Cc2ccccc2)N(C)C(=O)[C@@H](C(C)C)OC(=O)[C@H](Cc2ccccc2)N(C)C1=O
- Activity [6]: Active
- Activity [7]: Active
- Activity [8]: Active
- inhibition [9]: Active
- EC50 [1]: 1200 nM
- Activity [10]: Active
- selectivity ratio [11]: 13.4
- EC50 [2]: 3400 nM
- EC50 [3]: 800 nM
- Activity [12]: Active
- Activity [13]: Active
- selectivity ratio [14]: 29.7
- Activity [15]: Active
- Activity [16]: Active
- selectivity ratio [17]: 14.8
- EC50 [4]: 600 nM
- IC50 [18]: 3900 nM
- Activity [19]: Active
- Activity [20]: Non-toxic
- selectivity ratio [21]: 19.8
- EC50 [5]: 900 nM
- inhibition [22]: Active
- Activity [23]: Active
- CC50 at 24 h [24]: 17800 nM
- Activity [25]: 89%
- Activity [26]: Active
- Activity [27]: 95%
- Activity [28]: inactive
- CC50 at 24 h [29]: 45500 nM
- selectivity ratio [30]: 22.3
- Activity [31]: Active
- Activity [32]: Active

SMILES: O=c1cc(CO)occ1O [KOJIC ACID]
- Activity [33]: 79%
- EC50 [34]: 27.8 µg/mL (≈ 196 µM)
